This note sets out measurements from ChEMBL document CHEMBL4017520, “Discovery, Structure-Activity Relationship, and Antiparkinsonian Effect of a Potent and Brain-Penetrant Chemical Series of Positive Allosteric Modulators of Metabotropic Glutamate Receptor 4” (J Med Chem, 2017).

Data set [1] can be described thus: Cmax in C57BL/6 mouse at 2 mg/kg, iv administered as single dose by LC-MS/MS analysis. In kind it is ADME, organism-based. More on the design: dose 2 mg/kg, route intravenous. The settings on record: in vivo.
Data set [2] can be described thus: Drug uptake in C57BL/6 mouse brain at 10 mg/kg, po after 30 mins post dose administered as single dose by LC-MS/MS analysis. It counts as ADME, organism-based. The settings on record: read-out: Drug uptake. A digest of the protocol: (§1)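 Mice given 10 mg/kg orally. Plasma Cmax was determined and brain concentration measured at 30 min postdose. Values are the mean (±SEM) of 2 mice.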

A short description of data set [3]: Drug uptake in Sprague-Dawley rat brain at 30 mg/kg, ip after 60 mins. As to conditions: read-out: Drug uptake. It counts as ADME, organism-based.
Data set [4] in a line: Drug uptake in Sprague-Dawley rat brain at 30 mg/kg, ip after 240 mins. It counts as ADME, organism-based. The settings on record: read-out: Drug uptake.
Data set [5] is described as follows: Ratio of drug uptake in Sprague-Dawley rat brain at 10 mg/kg, po to EC50 for rat mGlu4 receptor expressed in HEK293 cells. Summed up:
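Rats received a single ip or oral dose. Brain concentration was measured 30 min postdose, mean of 3 rats, and divided by the EC50 measured in cell lines overexpressing rat mGluR4.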

The nature of data set [6]: Ratio of fraction unbound in Sprague-Dawley rat brain at 30 mg/kg, ip after 240 mins to EC50 for rat mGlu4 receptor expressed in HEK293 cells.
A short description of data set [7]: AUC (0 to infinity) in Sprague-Dawley rat plasma at 10 mg/kg, ip administered as single dose by LC-MS/MS analysis. In kind it is ADME, organism-based. More on the design: dose 10 mg/kg, time infinity, route intraperitoneal. A digest of the protocol: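 Rats dosed ip at 10 or 30 mg/kg. Plasma Cmax, Tmax, half-life and AUC0–inf were determined. Brain concentration was measured 30 min postdose, and brain/plasma ratio was taken at 30 min. Values are the mean (±SEM) of 3 rats.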

Data set [8] in a line: Drug uptake in Sprague-Dawley rat brain at 30 mg/kg, ip after 30 mins. In kind it is ADME, organism-based. As to conditions: read-out: Drug uptake.
The nature of data set [9]: Cmax in C57BL/6 mouse plasma at 10 mg/kg, po administered as single dose by LC-MS/MS analysis. On the set-up: dose 10 mg/kg, route oral. It counts as ADME, organism-based. Summed up:
as §1

The next data set has as its system Mus musculus. The data set can be described thus: Volume of distribution in C57BL/6 mouse at 2 mg/kg, iv administered as single dose by LC-MS/MS analysis. The settings on record: in vivo. In kind it is ADME, organism-based. A digest of the protocol: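 Single intravenous dose: rats 1 mg/kg, mice 2 mg/kg. Plasma concentration–time data yielded Cmax, t1/2, AUC0−∞, plasma clearance and volume of distribution. Values are mean ±SEM of 3 animals.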

Data set [10] is described as follows: Ratio of drug level in C57BL/6 mouse brain to plasma at 10 mg/kg, po after 30 mins post dose administered as single dose by LC-MS/MS analysis. In kind it is ADME, organism-based. As to conditions: read-out: BPR. A digest of the protocol: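 Single dose ip (10 or 30 mg/kg, rat) or oral (10 mg/kg, rat or mouse); plasma Cmax, Tmax, half-life, AUC0−inf derived; brain concentration and brain/plasma ratio at 30 min postdose. Mean of 3 rats or 2 mice.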

The subject of data set [11] is Rattus norvegicus. The data set can be described thus: Protection against 6-OHDA induced parkinsonian motor deficit in Sprague-Dawley rat assessed as increase in active time at 30 mg/kg, ip after 28 days post surgery. In kind it is functional, organism-based. A digest of the protocol:
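Adult male Sprague−Dawley rats with bilateral 6-OHDA striatal lesions given compound 30 mg/kg ip or vehicle at T0; spontaneous locomotor activity (active time, slow activity, rearing) counted in 5-min bins versus pre-surgery vehicle; n = 10.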

Data set [12] addresses Adenosine receptor A2a (Homo sapiens) (UniProt P29274). Nature of the data set: Agonist activity at A2A receptor (unknown origin) at 10 uM.
Data set [13] is filed under the species Rattus norvegicus. Nature of the data set: Activity at AMPA glutamate receptor in rat cerebral cortex at 10 uM. Summed up: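 Inhibition of orthosteric ligand binding to NMDA, AMPA and kainate receptors on rat cerebral cortex membranes, tested up to 10 μM.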
Data set [14] concerns the target Metabotropic glutamate receptor 7 (Homo sapiens) (UniProt Q14831). Nature of the data set: Activity at human mGlu7 receptor expressed in HEK293 cells co-expressing Gi/Gq assessed as effect on intracellular calcium level up to 10 uM after 10 mins by Fluo4-AM dye based fluorescence assay. It counts as functional, cell-based. A digest of the protocol: (§2)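 HEK-293 cells transiently expressing the human mGluR with a promiscuous or chimeric G protein were serum-starved 3 h and loaded 1.5 h with 1 μM Fluo4-AM. Compound alone was added in assay buffer, and calcium fluorescence (ex 485/em 525) was recorded for 10 min as agonist readout.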

The target in data set [15] is T1, Metabotropic glutamate receptor 4 (Homo sapiens, UniProt Q14833). Nature of the data set: Agonist activity at recombinant human mGlu4 receptor expressed in HEK293 cells co-expressing chimeric Gi/Gq protein assessed as increase in calcium flux at 3 uM after 10 mins by Fluo4-AM dye based fluorescence assay relative to control. It counts as functional, cell-based. A digest of the protocol:
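Human mGluR4 co-expressed in HEK293 cells with the chimeric Gi/Gq (GqTOP) protein, loaded with Fluo4-AM. Compound was added alone and calcium signal recorded for 10 min, compared with the buffer-evoked basal signal.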
(Calcium assays in cells follow changes in intracellular calcium, usually with a dye or a luminescent sensor.)

Data set [16] has as its target Receptor-type tyrosine-protein kinase FLT3 (Homo sapiens) (UniProt P36888). Nature of the data set: Inhibition of Flt3 (unknown origin) at 10 uM relative to control.
The target of data set [17] is T1, Metabotropic glutamate receptor 4. The data set can be described thus: Positive allosteric modulation of recombinant human mGlu4 receptor expressed in HEK293 cells co-expressing chimeric Gi/Gq protein assessed as fold shift in glutamate-induced calcium flux at 3 uM preincubated for 10 mins followed by glutamate addition measured for 3 mins by Fluo4-AM dye based fluorescence assay. It counts as functional, cell-based. A digest of the protocol:
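HEK-293 cells transiently co-transfected by electroporation with human mGluR4 and chimeric Gi/Gq (GqTOP) were cultured 24 h, FCS-starved 3 h, then loaded 1 h 30 min with 1 μM Fluo4-AM in HBSS/20 mM HEPES buffer containing probenecid and 0.1% BSA. Compound was added for 10 min, then glutamate (10 or 20 concentrations over 4.5 logs), read 3 min (ex 485/em 525 nm). The fold change in glutamate potency with vs without compound gives the shift.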

Data set [18] concerns the target Metabotropic glutamate receptor 4 (Rattus norvegicus) (UniProt P31423). Nature of the data set: Positive allosteric modulation of rat mGlu4 receptor expressed in HEK293 cells co-expressing Gi/Gq assessed as increase in glutamate-induced calcium flux preincubated for 10 mins followed by glutamate addition measured for 3 mins by Fluo4-AM dye based fluorescence assay relative to control. It counts as functional, cell-based.

Data set [19] has as its target Metabotropic glutamate receptor 3 (Homo sapiens) (UniProt Q14832). Nature of the data set: Activity at human mGlu3 receptor expressed in HEK293 cells co-expressing Gi/Gq assessed as effect on intracellular calcium level up to 10 uM after 10 mins by Fluo4-AM dye based fluorescence assay. It counts as functional, cell-based. Summed up:
as §2

In data set [20] the target is D(1A) dopamine receptor (Homo sapiens) (UniProt P21728). The data set can be described thus: Positive allosteric modulation of D1 receptor (unknown origin) at 10 uM.
Chain of D(1A) dopamine receptor (Homo sapiens) (P21728 whole entry): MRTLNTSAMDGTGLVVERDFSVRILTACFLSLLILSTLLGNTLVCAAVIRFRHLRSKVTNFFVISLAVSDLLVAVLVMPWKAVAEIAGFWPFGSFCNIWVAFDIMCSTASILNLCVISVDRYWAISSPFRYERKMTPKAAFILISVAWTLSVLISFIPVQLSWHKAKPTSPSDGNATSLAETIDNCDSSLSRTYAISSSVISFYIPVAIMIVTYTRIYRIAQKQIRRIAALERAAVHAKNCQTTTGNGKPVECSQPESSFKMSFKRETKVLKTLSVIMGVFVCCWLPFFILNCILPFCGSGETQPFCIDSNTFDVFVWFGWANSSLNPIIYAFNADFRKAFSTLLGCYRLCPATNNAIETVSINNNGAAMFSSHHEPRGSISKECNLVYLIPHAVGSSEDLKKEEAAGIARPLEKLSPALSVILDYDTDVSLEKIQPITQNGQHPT
The target of data set [21] is Metabotropic glutamate receptor 3 (Homo sapiens) (UniProt Q14832). The data set can be described thus: Activity at human mGlu3 receptor expressed in HEK293 cells co-expressing Gi/Gq assessed as effect on EC20/EC80 glutamate-induced intracellular calcium level up to 10 uM preincubated for 10 mins followed by glutamate addition measured for 3 mins by Fluo4-AM dye based fluorescence assay. In kind it is functional, cell-based. A digest of the protocol:
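HEK-293 cells were electroporated with the human mGluR plus a promiscuous or chimeric G protein and cultured 24 h, then serum-starved 3 h. Cells were loaded 1.5 h with 1 μM Fluo4-AM in HBSS/HEPES buffer with probenecid and 0.1% BSA. Compound was added for 10 min, then glutamate at EC20 (PAM) or EC80 (NAM), and fluorescence (ex 485/em 525) was read for 3 min.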

The species named for the next data set is Homo sapiens. The data set can be described thus: Selectivity ratio of compound effect for positive allosteric modulation of recombinant human mGlu4 receptor to compound effect for activity at human mGlu6 receptor.

Activity calls are given as the source filed them. The rule behind the calls is not given here.

T1 sequence (Q14833 whole entry): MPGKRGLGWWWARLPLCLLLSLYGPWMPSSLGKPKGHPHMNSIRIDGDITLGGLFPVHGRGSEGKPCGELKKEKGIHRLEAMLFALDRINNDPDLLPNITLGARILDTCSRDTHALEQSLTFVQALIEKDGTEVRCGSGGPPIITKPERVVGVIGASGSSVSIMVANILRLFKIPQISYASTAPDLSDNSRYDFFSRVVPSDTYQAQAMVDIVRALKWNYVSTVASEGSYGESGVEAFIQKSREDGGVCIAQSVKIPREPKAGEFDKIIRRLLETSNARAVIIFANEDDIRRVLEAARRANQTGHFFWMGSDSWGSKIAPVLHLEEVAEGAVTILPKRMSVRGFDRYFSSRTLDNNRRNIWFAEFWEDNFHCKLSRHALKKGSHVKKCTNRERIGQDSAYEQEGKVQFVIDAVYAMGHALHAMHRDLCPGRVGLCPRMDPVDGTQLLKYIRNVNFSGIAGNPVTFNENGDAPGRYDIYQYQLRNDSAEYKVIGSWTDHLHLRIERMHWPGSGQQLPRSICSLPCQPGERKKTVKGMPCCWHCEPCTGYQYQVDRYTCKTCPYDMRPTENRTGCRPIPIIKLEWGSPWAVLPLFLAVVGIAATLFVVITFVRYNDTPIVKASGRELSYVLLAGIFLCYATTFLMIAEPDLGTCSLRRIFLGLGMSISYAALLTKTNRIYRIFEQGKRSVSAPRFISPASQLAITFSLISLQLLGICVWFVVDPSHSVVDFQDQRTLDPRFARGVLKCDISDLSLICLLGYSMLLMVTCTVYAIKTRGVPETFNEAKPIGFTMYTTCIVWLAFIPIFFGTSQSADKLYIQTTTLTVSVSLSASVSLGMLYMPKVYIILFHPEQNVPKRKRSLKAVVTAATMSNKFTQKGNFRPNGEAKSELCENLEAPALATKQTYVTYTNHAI
Chain of Metabotropic glutamate receptor 3 (Homo sapiens) (Q14832 23-879 limits assumed): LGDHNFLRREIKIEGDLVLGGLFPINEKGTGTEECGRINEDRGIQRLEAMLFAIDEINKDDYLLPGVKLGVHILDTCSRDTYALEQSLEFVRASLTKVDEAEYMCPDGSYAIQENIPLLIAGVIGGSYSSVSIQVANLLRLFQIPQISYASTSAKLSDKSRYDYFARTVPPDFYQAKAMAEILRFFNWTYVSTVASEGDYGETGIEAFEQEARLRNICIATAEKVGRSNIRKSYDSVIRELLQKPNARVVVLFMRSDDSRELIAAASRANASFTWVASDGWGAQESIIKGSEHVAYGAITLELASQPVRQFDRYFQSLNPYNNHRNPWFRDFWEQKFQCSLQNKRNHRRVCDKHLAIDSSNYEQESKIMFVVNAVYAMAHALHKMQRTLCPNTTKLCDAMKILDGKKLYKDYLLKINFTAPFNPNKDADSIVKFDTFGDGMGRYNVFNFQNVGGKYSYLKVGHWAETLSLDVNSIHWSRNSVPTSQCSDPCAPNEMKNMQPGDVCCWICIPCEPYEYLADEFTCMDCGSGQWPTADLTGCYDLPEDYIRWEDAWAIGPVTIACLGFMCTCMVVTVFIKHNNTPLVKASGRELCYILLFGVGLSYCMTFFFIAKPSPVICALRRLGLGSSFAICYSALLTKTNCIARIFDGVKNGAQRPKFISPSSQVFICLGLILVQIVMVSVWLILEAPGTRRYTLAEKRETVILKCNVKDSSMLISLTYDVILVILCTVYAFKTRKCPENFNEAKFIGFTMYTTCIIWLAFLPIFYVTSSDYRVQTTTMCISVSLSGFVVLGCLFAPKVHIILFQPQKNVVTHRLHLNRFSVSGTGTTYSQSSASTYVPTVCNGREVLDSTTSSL
Chain of Adenosine receptor A2a (Homo sapiens) (P29274 whole entry): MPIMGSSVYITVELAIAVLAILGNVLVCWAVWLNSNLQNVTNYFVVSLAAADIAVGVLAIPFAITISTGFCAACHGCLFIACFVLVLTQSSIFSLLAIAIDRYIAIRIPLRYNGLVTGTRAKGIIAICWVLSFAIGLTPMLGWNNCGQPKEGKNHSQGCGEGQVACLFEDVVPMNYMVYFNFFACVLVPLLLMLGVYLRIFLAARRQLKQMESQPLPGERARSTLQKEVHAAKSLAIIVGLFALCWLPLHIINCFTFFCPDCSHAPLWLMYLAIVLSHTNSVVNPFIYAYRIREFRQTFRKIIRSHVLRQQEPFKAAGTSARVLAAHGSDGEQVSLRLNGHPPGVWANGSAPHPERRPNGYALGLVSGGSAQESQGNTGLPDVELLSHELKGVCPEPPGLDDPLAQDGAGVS
Chain of Metabotropic glutamate receptor 7 (Homo sapiens) (Q14831 whole entry): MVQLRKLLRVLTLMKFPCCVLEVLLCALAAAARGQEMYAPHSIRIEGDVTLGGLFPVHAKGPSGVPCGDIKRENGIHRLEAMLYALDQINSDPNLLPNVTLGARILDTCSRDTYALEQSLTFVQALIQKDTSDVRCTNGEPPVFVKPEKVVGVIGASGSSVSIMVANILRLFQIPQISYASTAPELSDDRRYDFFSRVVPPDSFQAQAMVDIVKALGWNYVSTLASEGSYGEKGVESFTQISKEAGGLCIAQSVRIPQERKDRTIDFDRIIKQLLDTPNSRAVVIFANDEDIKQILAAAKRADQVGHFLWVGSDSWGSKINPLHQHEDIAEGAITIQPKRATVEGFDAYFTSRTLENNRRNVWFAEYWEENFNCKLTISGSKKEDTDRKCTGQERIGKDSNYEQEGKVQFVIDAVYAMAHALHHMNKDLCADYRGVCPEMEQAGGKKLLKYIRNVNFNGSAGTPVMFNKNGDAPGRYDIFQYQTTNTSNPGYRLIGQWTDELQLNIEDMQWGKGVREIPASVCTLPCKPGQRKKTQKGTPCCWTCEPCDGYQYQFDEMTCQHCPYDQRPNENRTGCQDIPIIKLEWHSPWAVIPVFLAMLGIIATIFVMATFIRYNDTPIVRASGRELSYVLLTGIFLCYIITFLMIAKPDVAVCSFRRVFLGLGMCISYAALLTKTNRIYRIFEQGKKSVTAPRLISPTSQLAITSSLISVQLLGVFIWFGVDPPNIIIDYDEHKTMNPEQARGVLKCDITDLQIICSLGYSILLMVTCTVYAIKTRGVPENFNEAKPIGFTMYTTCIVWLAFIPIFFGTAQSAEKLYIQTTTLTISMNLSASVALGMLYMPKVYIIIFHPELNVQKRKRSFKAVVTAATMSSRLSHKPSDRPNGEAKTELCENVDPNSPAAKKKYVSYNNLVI
Chain of Metabotropic glutamate receptor 4 (Rattus norvegicus) (P31423 whole entry): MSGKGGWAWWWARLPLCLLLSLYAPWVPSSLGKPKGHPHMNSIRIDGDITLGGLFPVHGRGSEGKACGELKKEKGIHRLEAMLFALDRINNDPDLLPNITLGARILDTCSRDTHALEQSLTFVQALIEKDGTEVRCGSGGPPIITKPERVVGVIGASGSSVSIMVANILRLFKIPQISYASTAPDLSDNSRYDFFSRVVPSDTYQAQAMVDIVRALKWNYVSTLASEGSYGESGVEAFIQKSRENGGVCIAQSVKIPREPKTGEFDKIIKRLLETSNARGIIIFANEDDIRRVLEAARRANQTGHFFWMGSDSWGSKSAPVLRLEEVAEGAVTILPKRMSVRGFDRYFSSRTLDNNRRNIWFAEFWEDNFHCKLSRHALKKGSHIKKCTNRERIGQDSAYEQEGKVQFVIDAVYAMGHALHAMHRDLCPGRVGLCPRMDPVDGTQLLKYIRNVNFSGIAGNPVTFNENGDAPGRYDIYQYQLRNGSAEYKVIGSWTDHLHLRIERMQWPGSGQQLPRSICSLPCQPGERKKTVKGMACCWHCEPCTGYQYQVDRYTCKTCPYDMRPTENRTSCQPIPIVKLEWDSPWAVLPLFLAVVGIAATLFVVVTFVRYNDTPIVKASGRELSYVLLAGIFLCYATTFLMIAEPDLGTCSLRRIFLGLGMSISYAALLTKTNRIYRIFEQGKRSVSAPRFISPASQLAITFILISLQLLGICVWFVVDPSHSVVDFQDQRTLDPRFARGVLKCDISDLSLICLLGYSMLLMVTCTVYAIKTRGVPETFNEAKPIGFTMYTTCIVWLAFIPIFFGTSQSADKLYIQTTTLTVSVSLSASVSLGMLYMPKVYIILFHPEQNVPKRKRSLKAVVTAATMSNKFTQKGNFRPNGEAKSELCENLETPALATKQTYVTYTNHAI

A word on the Cmax: it is the peak of the concentration-time curve. By AUC(0-inf) is commonly meant total exposure, with the tail of the curve extrapolated. The low end stands for less exposure, the high end for more exposure. A word on the Vd: it is a proportionality between amount in the body and measured concentration, not a real space. `O/N=c1\cc(-c2cc3cccn3cn2)oc2ccc(OCCN3CCOCC3)cc12` [listing 1 of 2 here]: the peak concentration (Cmax) amounted to 753 ng/mL in data set [1] and 229 ng/mL in [9]. Moreover, the figures for the concentration at 0.5 h in data set [2] and in data set [8] were 390 ng/g and 22800 ng/g, respectively. Also, the concentration at 1 h in data set [3] stood at 12000 ng/g. In data set [4], the concentration at 4 h is 322 ng/g. The Ratio in data set [5] was determined as 0.3; in data set [6], 0.2. Also, the area under the curve AUC(0-inf) in data set [7] is 2240 ng·h/mL. The Vd in the data set on Mus musculus was found to be 6 L/kg. Besides, in [10], the Kp at 0.5 h was 1.7.
As a reminder, the inhibition is the percentage by which the read-out fell short of the control. Low readings indicate a weak effect, high ones a strong effect. Usually Emax stands for the size of the effect at its maximum, as opposed to the concentration needed. Regarding `O/N=c1\cc(-c2cc3cccn3cn2)oc2ccc(OCCN3CCOCC3)cc12` [listing 2 of 2 here], the outcome in the data set with Rattus norvegicus [11] was Active. Further, the outcome (in data set [12]; in the data set filed under Rattus norvegicus [13]; in [14]; in data set [19]; in [20]; in data set [21]) was inactive. The Activity in [15] was 19%. In data set [16], this molecule registered an inhibition of 64%. Also, the fold change (FC) in [17] amounted to 10. In addition, the Emax in data set [18] turned out to be 75%. The Selectivity ratio in the data set listed under Homo sapiens amounted to 13.
